Measured values of several laboratories.
Each line is one published result; the experiments were not run side by side.
PDE3A: cGMP-inhibited 3',5'-cyclic phosphodiesterase 3A (PDE3A, Homo sapiens, UniProt Q14432)
LRRK2: Leucine-rich repeat serine/threonine-protein kinase 2 (LRRK2, Homo sapiens, UniProt Q5S007)
MAPK14: Mitogen-activated protein kinase 14 (MAPK14, Homo sapiens, UniProt Q16539)
HTR1A: 5-hydroxytryptamine receptor 1A (HTR1A, Homo sapiens, UniProt P08908)

Structure (SMILES)	target	test	IC50
CCCC[C@H](NC(=O)[C@H](C)c1c(C)[nH]c2ccc(O)cc12)c1ncc(-c2cc3ccccc3nc2OC)[nH]1	Prostaglandin E2 receptor EP3 subtype (PTGER3, Homo sapiens, UniProt P43115)	enzyme activity	8650 nM
CC1=CC[C@@H](C(C)(C)O)CC1	Urease subunit beta (ureB, Helicobacter pylori, UniProt P69996)	enzyme activity in cells, inhibitor, absorbance	9350 nM
COc1cc2c(cc1OC)-c1c/c(=N\c3c(C)cc(C)cc3C)n(C)c(=O)n1CC2	PDE3A	enzyme activity, inhibitor, FP	0.067 nM
CC(C)(C)n1nc(-c2ccc3nc(OC4CC4)ccc3c2)c(C(N)=O)c1N	Death-associated protein kinase 3 (DAPK3, Homo sapiens, UniProt O43293)	cell-free assay	> 10000 nM
O=C(/C=C/c1ccc(O)c(O)c1)O[C@H](Cc1ccc(O)c(O)c1)C(=O)O	LRRK2	enzyme activity, inhibitor, radiometric	1870 nM
CCOCc1nc(O)c(-c2nnc(Cc3ccc(Cl)cn3)o2)c(O)c1-c1c(OC)cccc1OC	Alpha-2C adrenergic receptor (ADRA2C, Homo sapiens, UniProt P18825)	ligand displacement, radioligand	> 30000 nM
COc1ccc2c(Oc3ccc4c(C(=O)Nc5ccccc5N)cccc4c3)ccnc2c1	Macrophage-stimulating protein receptor (MST1R, Homo sapiens, UniProt Q04912)	enzyme activity, inhibitor	> 500 nM
Cn1c(=O)c([N+](=O)[O-])c(Cl)c2ccccc21	Adenylate cyclase type 1 (Homo sapiens, UniProt Q08828)	cAMP	300 nM
CN1CCN(c2ccc(Nc3ncc4cc(C#N)c(=O)n(C5CCCC5)c4n3)cc2)CC1	Mitogen-activated protein kinase kinase kinase kinase 4 (MAP4K4, Homo sapiens, UniProt O95819)	enzyme activity, inhibitor	245 nM
Cc1ccc(NC(=O)c2cccc(N(C)C)c2)cc1NC(=O)c1ccc(O)cc1	MAPK14	enzyme activity, inhibitor, ADP detection	300 nM
Cc1cnc(-c2ccc(-c3ccc(NC(=O)Nc4c(F)cc(F)cc4F)cc3F)c3c2C(=O)NC3)[nH]1	LRRK2	enzyme activity, inhibitor	13.4 nM
O=c1ccc2cc(O)c(O)cc2o1	Leucine-rich repeat serine/threonine-protein kinase 2 (LRRK2, Homo sapiens, UniProt Q5S007, G2019S)	enzyme activity, inhibitor, radiometric	358 nM
CC1Cc2ccccc2N1C(=O)NCCCCN(C)[C@@H]1Cc2cccc3[nH]c(=O)n(c23)C1 (mixture of isomers)	HTR1A	ligand displacement, radioligand	25.6 nM
N#C/C(=C\c1ccc(O)c(O)c1)C(=O)OC/C=C/c1ccccc1	LRRK2	enzyme activity, inhibitor, radiometric	619 nM
CCCCCCOC(=O)c1ccccc1C(=O)c1ccc(N(CC)CC)cc1O	Estrogen receptor (ESR1, Homo sapiens, UniProt P03372)	reporter gene, antagonist	4760 nM
COc1ccc(C2=NN(C3CCCCCC3)C(=O)[C@@H]3CC=CC[C@H]23)cc1-c1ccc(C(N)=O)cc1 (relative stereo)	PDE3A	enzyme activity, inhibitor	7940 nM
CC(C)(C)n1nc(-c2cnc3cc(OC4CC4)ccc3c2)c(C(N)=O)c1N	MAPK14	cell-free assay	> 10000 nM
CN(CCCCNC(=O)c1cc2ccccc2[nH]1)[C@@H]1Cc2cccc3[nH]c(=O)n(c23)C1	HTR1A	ligand displacement, radioligand	137 nM
CCC(C)(O)C(=O)N1CCC(NC(=O)Nc2ccc(OC(F)(F)F)c(F)c2)CC1 (centres unmarked)	Bifunctional epoxide hydrolase 2 (Ephx2, Rattus norvegicus, UniProt P80299)	enzyme activity, inhibitor	10.6 nM
CSc1ccc(/C=C2/C(C)=C(CC(=O)O)c3cc(F)ccc32)cc1	PDE3A	enzyme activity, inhibitor	> 100000 nM
